Data taken from PMC6137948 (Drug Design, Development and Therapy, 2018).
“Also recorded” adds a separate entry of the source.

How the values were obtained:
[1] = tested on: E. faecium 568; experiment: MIC, broth micro-dilution, pre-screening panel; assay type: cell-based, Enterococcus faecium; conditions: E. faecium 568 (VSE), Mueller Hinton broth
[2] = tested on: VISA; conditions: Introduction; cited from earlier work
[3] = tested on: non-immune activation of histamine release (inflammatory reaction to concanavalin A); experiment: Pseudoallergic inflammatory reaction on concanavalin A; assay type: in vivo; conditions: male CBA mice; single IV dose of MTD
[4] = tested on: CBA mice; experiment: Acute toxicity in mice; conditions: for MTD (LD10): CBA mice, single bolus IV injection in 5% glucose, Litchfield and Wilcoxon; for ratio between therapeutic (ED50) and toxic doses (MTD): ED50 in sepsis model / MTD in mice
[5] = tested on: S. aureus 3797 (VISA); experiment: MIC, broth micro-dilution, pre-screening panel; assay type: cell-based, Staphylococcus aureus; conditions: S. aureus 3797 (VISA HIP-5836), Mueller Hinton broth
[6] = tested on: vancomycin-intermediate resistant Staphylococcus aureus (VISA); experiment: MIC, pre-screening panel, summary for VISA strains; assay type: cell-based; conditions: summary of Table 1, S. aureus 3797 and 3798
[7] = tested on: E. faecalis 559; experiment: MIC, broth micro-dilution, pre-screening panel; assay type: cell-based, Enterococcus faecalis; conditions: E. faecalis 559 (VSE), Mueller Hinton broth
[8] = tested on: S. haemolyticus 602; experiment: MIC, broth micro-dilution, pre-screening panel; assay type: cell-based, Staphylococcus haemolyticus; conditions: Mueller Hinton broth
[9] = tested on: S. aureus 3798 (VISA); experiment: MIC, broth micro-dilution, pre-screening panel; assay type: cell-based, Staphylococcus aureus; conditions: S. aureus 3798 (VISA HIP-5827), Mueller Hinton broth
[10] = tested on: S. epidermidis 533; experiment: MIC, broth micro-dilution, pre-screening panel; assay type: cell-based, Staphylococcus epidermidis; conditions: Mueller Hinton broth
[11] = tested on: VRE; conditions: Introduction; cited from earlier work
[12] = tested on: Coagulase-negative Staphylococcus (n=45); experiment: Antimicrobial susceptibility testing of clinical isolates; assay type: cell-based
Summary of the method: (§1)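 Non-duplicate clinical isolates from hospitalised adults and children with community or nosocomial infections (skin/soft tissue, respiratory tract, bone, joint, urinary tract, abdominal). Tested per EUCAST recommendations by broth microdilution in Mueller Hinton broth following NCCLS procedures.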

[13] = tested on: S. aureus (MSSA, n=179); experiment: as above; assay type: cell-based, Staphylococcus aureus
Summary of the method: as §1

[14] = tested on: genera Staphylococcus and Enterococcus; experiment: Antimicrobial susceptibility testing, panel of 676 isolates, summary; assay type: cell-based; conditions: for MIC90 for the genera Staphylococcus and Enterococcus: panel of 676 isolates, except for E. faecium
[15] = tested on: E. faecium (n=75); experiment: Antimicrobial susceptibility testing of clinical isolates; assay type: cell-based, Enterococcus faecium; conditions: for MIC 50% (MIC50) / MIC 90% (MIC90): E. faecium n=75
[16] = tested on: E. faecalis (n=122); experiment: Antimicrobial susceptibility testing of clinical isolates; assay type: cell-based, Enterococcus faecalis
Summary of the method: as §1

[17] = tested on: S. aureus (strain 10); experiment: Mouse model of staphylococcal sepsis; assay type: in vivo; conditions: staphylococcal sepsis in mice, IV
Summary of the method: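 Female SHK mice (22–25 g), quarantined 2 weeks, infected IV with mouse-adapted S. aureus strain 10 at lethal dose (LD100 3 × 10^8 CFU/mouse). Thirty minutes later, test compound given IV in 5% glucose at 6 doses (0.25–4.5 mg/kg); comparator glycopeptides at 2.5–7.5 and 0.5–5.0 mg/kg. Untreated infected controls included. Mortality recorded daily for 10 days. ED50 by Barents frequency-accumulation method; ratios from ED50 values.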

[18] = tested on: S. aureus (MRSA, n=255); experiment: Antimicrobial susceptibility testing of clinical isolates; assay type: cell-based, Staphylococcus aureus
Summary of the method: as §1

[19] = tested on: panel of clinical isolates of Gram-positive microorganisms; experiment: MIC, pre-screening panel, summary for all tested strains; assay type: cell-based; conditions: text summary of Table 1, all strains of the pre-screening panel
[20] = VRE isolates of the E. faecium collection

For “Eremomycin [compound 2, reference compound]”, the MIC [1] is listed as 0.5 µg/mL, the “MIC against VISA” value [2] is listed as 8 µg/mL and the “pseudoallergic inflammatory reaction on concanavalin A, in words” value (shortened to “pseudoallergic inflammatory reaction”) [3] is listed as “statistically significant elevations of Me with respect to Mc”. For the same substance, the “MTD (LD10)” value [4] was 877.9 mg/kg, the “acute toxicity, fold lower than that of 1” value ([4]; by LD50, CBA mice, IV) was ~3 fold and the MIC [5] was 4 µg/mL. For the same substance, the “MICs against VISA strains” value [6] was 4 to 8 mg/L, the MIC [7] was 0.5 µg/mL and the MIC [8] was 0.25 µg/mL. The MIC [9] was 4 µg/mL, the MIC [10] was 0.25 µg/mL and the “activity against VRE, in words” value [11] was “inactive”.
In the case of Eremomycin piperidide [compound 6], the MIC [1] was 0.5 µg/mL, the MIC [5] was 0.5 µg/mL and the “MICs against VISA strains” value [6] was 0.5 to 2 mg/L. For the same substance, the MIC [9] was 2 µg/mL and the MIC [10] was 0.13 µg/mL.
With Eremomycin pyrrolidide [compound 5] the MIC [1] was 0.13 µg/mL, the “pseudoallergic inflammatory reaction” value [3] was “did not induce pseudoallergic inflammatory reaction; also recorded: non-significant difference; also recorded: no histamine release activity” and the “MIC 50% (MIC50)” value [12] was 0.25 µg/mL. For the same substance, the “MIC 90% (MIC90)” value [12] was 0.5 µg/mL, the “MIC 50% (MIC50)” value [13] was 0.5 µg/mL and the “MIC 90% (MIC90)” value [13] was 0.5 µg/mL. For the same substance, the “potency exceeding that of vancomycin (1)” value ([14]; S. aureus, coagulase-negative Staphylococcus and Enterococcus strains) was 2–4 dilutions, the “MIC90 for the genera Staphylococcus and Enterococcus” value [14] was 0.5 µg/mL and the “MTD (LD10)” value [4] was 119.7 mg/kg. For the same substance, the “ratio between therapeutic (ED50) and toxic doses (MTD)” value ([4]; IV) was 1/150, the “acute toxicity, fold higher” value ([4]; by LD50 compared with 1, CBA mice, IV) was “about 2 fold” and the “therapeutically efficient dose, fold smaller than MTD” value ([4]; mice, IV) was 150 fold. For the same substance, the MIC [5] was 1 µg/mL, the “MICs against VISA strains” value [6] was 0.5 to 2 mg/L and the “MICs against VISA strains” value ([6]; listed as eremomycin pyrrolidide (5)) was 1 mg/L. The “MIC 50% (MIC50)” value [15] was 0.125 µg/mL, the “MIC 90% (MIC90)” value [15] was 4 µg/mL and the “susceptibility of vancomycin-resistant E. faecium (VRE) strains, in words” value [15, 20] was “susceptible”. For the same substance, the MIC [7] was 0.25 µg/mL, the “MIC 50% (MIC50)” value [16] was 0.25 µg/mL and the “MIC 90% (MIC90)” value [16] was 0.5 µg/mL. It also gave an MIC [8] of 0.25 µg/mL, an MIC [9] of 1 µg/mL and an MIC [10] of 0.25 µg/mL. The “ED50 times lower than that for 1” value [17] was 5 times, the “ED50 times lower than that for 2” value [17] was 2.5 times and the “MIC 50% (MIC50)” value [18] was 0.25 µg/mL. The “MIC 90% (MIC90)” value [18] was 0.5 µg/mL.
In the case of “Vancomycin [compound 1, reference compound]”, the MIC [1] is given as 2 µg/mL, the “MIC for VISA isolates” value [2] is given as ≥ 8 µg/mL and the “pseudoallergic inflammatory reaction” value [3] is given as “statistically significant elevations of Me with respect to Mc”. For the same substance, the “MIC 50% (MIC50)” value [12] was 2 µg/mL, the “MIC 90% (MIC90)” value [12] was 2 µg/mL and the “MIC 50% (MIC50)” value [13] was 1 µg/mL. The “MIC 90% (MIC90)” value [13] was 1 µg/mL, the “MIC90 for the genera Staphylococcus and Enterococcus” value [14] was 1 to 2 µg/mL and the “MTD (LD10)” value [4] was 360 mg/kg. The “ratio between therapeutic (ED50) and toxic doses (MTD)” value ([4]; IV) was 1/90, the MIC [5] was 8 µg/mL and the “MICs against VISA strains” value [6] was 4 to 8 mg/L. For the same substance, the “MIC 50% (MIC50)” value [15] was 1 µg/mL, the “MIC 90% (MIC90)” value [15] was 2 µg/mL and the “MIC for strains of vancomycin-resistant E. faecium (VRE)” value [15, 20] was > 64 µg/mL. The “number of resistant strains of E. faecium (VRE)” value ([15]; strains with MIC =64 mg/L (b1) / MIC >64 mg/L, number (% of strains)) was 7 (8%), the MIC [7] was 2 µg/mL and the “MIC 50% (MIC50)” value [16] was 1 µg/mL. For the same substance, the “MIC 90% (MIC90)” value [16] was 2 µg/mL, the MIC [8] was 2 µg/mL and the MIC [9] was 8 µg/mL. The MIC [10] was 2 µg/mL, the “MIC 50% (MIC50)” value [18] was 1 µg/mL and the “MIC 90% (MIC90)” value [18] was 2 µg/mL. For the same substance, the “activity against VRE, in words” value [11] was “inactive”.
In the case of Vancomycin piperidide [compound 4], the MIC [1] was 0.5 µg/mL, the “MICs against the tested strains” value [19] was 0.5 to 8 mg/L and the MIC [5] was 1 µg/mL. For the same substance, the “MICs against VISA strains” value [6] was 0.5 to 2 mg/L, the MIC [9] was 1 µg/mL and the MIC [10] was 0.5 µg/mL.
For Vancomycin pyrrolidide [compound 3], the MIC [1] was 1 µg/mL, the “MICs against the tested strains” value [19] was 0.5 to 8 mg/L and the MIC [5] was 4 µg/mL. It also gave an MIC [7] of 2 µg/mL, an MIC [8] of 0.5 µg/mL and an MIC [9] of 8 µg/mL. The MIC [10] was 0.5 µg/mL.
